Laboratory results from ChEMBL document CHEMBL1135874, “Novel agents combining platelet activating factor (PAF) receptor antagonist with thromboxane synthase inhibitor (TxSI)” (Bioorg Med Chem Lett, 2002).
pIC50: −log10 of the molar value.

Legend:
[1] = molecular target: T1, Thromboxane-A synthase (Homo sapiens, UniProt P24557); test: In vitro inhibition of thromboxane synthase (TXA2) in human platelet microsomes [reduced formation of TXB2 from prostaglandin H2(PGH2)]; type: functional, Microsome; details: for pIC50: read-out: IC50
T1 sequence (P24557 whole entry): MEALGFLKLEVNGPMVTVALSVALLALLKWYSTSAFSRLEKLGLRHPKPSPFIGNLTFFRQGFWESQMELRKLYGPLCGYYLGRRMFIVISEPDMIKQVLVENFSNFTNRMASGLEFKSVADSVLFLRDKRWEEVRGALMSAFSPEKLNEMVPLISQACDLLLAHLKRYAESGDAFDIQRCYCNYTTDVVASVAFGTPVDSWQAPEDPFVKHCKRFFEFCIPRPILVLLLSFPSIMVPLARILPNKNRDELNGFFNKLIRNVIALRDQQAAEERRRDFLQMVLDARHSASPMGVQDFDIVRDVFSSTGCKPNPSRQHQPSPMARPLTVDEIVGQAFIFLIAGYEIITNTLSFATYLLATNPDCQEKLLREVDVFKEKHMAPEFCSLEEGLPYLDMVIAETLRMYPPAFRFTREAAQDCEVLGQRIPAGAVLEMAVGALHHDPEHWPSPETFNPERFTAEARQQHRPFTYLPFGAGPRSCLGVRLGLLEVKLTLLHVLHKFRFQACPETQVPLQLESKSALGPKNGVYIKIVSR

[2] = molecular target: T2, Thromboxane-A synthase (Rattus norvegicus) (UniProt P49430); test: Thromboxane synthase inhibitor (TxSI) activity assessed by ex vivo inhibition of serum TXB2 production in rat after Intravenous administration; type: functional, organism-based
T2 sequence (whole entry): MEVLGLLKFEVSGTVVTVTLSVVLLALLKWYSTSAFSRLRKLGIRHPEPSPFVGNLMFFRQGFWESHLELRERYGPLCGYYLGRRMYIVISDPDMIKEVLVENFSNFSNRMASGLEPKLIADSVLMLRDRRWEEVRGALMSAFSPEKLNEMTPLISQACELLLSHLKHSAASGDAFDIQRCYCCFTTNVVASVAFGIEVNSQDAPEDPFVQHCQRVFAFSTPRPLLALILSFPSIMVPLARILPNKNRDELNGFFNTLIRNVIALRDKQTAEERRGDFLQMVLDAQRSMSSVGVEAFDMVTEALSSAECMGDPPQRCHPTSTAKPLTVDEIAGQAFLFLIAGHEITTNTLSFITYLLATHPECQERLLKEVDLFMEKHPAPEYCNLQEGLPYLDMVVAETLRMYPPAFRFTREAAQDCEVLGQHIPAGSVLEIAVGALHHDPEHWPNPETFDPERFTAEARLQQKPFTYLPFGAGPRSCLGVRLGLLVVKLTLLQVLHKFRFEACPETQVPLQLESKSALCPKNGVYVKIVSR
Procedure, shortened: (§1)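 Rats dosed intravenously or orally. Blood was then taken, and serum TxB2 production was measured ex vivo. Values are reported as ED50 doses in mg/kg. Oral testing used the same method as intravenous testing.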

[3] = molecular target: Platelet-activating factor receptor (Mus musculus) (UniProt Q62035); test: Antagonism of Platelet activating factor (PAF) activity in mice after oral administration, assayed by PAF-induced death; type: functional, organism-based
Procedure, shortened: (§2)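 Mice dosed with test agent intravenously or orally, then injected with a lethal dose of PAF. Protection from PAF-induced death was scored. ED50 was taken as the dose that reduced mortality by 50%. Oral testing used the same method as intravenous testing.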

[4] = molecular target: T2, Thromboxane-A synthase (Rattus norvegicus); test: Thromboxane synthase inhibitor (TxSI) activity was assessed by ex vivo inhibition of serum TXB2 production in rat after oral administration; type: functional, organism-based; procedure, shortened: as §1
[5] = molecular target: Platelet-activating factor receptor (Mus musculus) (UniProt Q62035); test: Antagonism of Platelet activating factor (PAF)in mice after Intravenous administration, assayed by PAF-induced death; type: functional, organism-based; procedure, shortened: as §2
[6] = Inhibition of Platelet activating factor (PAF)- induced platelet aggregation in rabbit platelet rich plasma (PRP); type: functional

Platelet-activating factor receptor (Mus musculus), sequence (Q62035 whole entry): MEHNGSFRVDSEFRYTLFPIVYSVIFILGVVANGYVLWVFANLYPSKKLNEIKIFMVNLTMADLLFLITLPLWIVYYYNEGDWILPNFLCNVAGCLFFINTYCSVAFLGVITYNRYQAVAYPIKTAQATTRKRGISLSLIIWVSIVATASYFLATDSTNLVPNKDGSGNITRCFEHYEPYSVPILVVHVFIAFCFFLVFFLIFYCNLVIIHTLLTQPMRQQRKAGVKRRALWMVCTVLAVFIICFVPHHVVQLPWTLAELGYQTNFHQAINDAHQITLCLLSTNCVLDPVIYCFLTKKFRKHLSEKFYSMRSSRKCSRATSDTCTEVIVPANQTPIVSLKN

Structure (SMILES)	pIC50 [1]	ED50 [2] [mg/kg]	ED50 [3] [mg/kg]	ED50 [4] [mg/kg]	ED50 [5] [mg/kg]	pIC50 [6]	IC50 [1]
CCOC(=O)CCCC/C=C(\c1ccc(CN2CCc3c(sc4c3C(c3ccccc3Cl)=NC(C)c3nnc(C)n3-4)C2)cc1)c1cccnc1 (stereo unspecified)	7.14	1	1.6	5.2	0.55	7.49	
Cc1nnc2n1-c1sc3c(c1C(c1ccccc1Cl)=NC2C)CCN(Cc1cccc(/C(=N\OCCCCC(=O)OCc2ccccc2)c2cccnc2)c1)C3 (stereo unspecified)	6.33	> 1	> 10		0.54	7.01	
O=C(O)CCCC/C=C(/c1ccccc1)c1cccnc1		0.01		0.05			
O=C(O)/C=C/c1ccc(Cn2ccnc2)cc1		0.02		0.1			
CCOC(=O)CCCCO/N=C(\c1ccccc1)c1cccnc1	9.00	0.01		> 0.1			
CCOC(=O)CCCCO/N=C(/c1cccnc1)c1cccc(CCCC(=O)N2CCc3c(sc4c3C(c3ccccc3Cl)=NC(C)c3nnc(C)n3-4)C2)c1 (stereo unspecified)	7.39	> 1	> 10		1.05	7.41	
CCOC(=O)CCCC/C=C(/c1cccnc1)c1cccc(CN2CCc3c(sc4c3C(c3ccccc3Cl)=NC(C)c3nnc(C)n3-4)C2)c1 (stereo unspecified)	7.17	0.71	> 10	3.2	0.6	7.41	
CCOC(=O)CCCCO/N=C(\c1ccc(CC(=O)N2CCc3c(sc4c3C(c3ccccc3Cl)=NC(C)c3nnc(C)n3-4)C2)cc1)c1cccnc1 (stereo unspecified)	7.16	> 1	> 10		4.2	7.07	
Cc1nnc2n1-c1sc3c(c1C(c1ccccc1Cl)=NC2C)CCNC3 (stereo unspecified)	< 6.00				> 5	6.61	
CCOC(=O)CCCCO/N=C(/c1cccnc1)c1cccc(CN2CCc3c(sc4c3C(c3ccccc3Cl)=NCc3nnc(C)n3-4)C2)c1	7.19	0.1	> 10	> 10	0.8	6.70	
CCOC(=O)C1=C(c2ccc(-n3c(C)nc4cnccc43)cc2)NC(C)=C(C(=O)Nc2ccccn2)C1c1ccccc1Cl (stereo unspecified)			1.55		0.1		Not Active
